In ChEMBL document CHEMBL1152910, “Synthesis and structure-activity relationships of phenothiazine carboxylic acids having pyrimidine-dione as novel histamine H(1) antagonists” (Bioorg Med Chem Lett, 2009):

Target: Histamine H1 receptor (Homo sapiens, UniProt P35367)
Experiment: Displacement of [3H]pyrilamine from human recombinant histamine H1 receptor expressed in CHOK1 cells by scintillation counting
Type: cell-based, CHO-K1
Conditions: not given

Sequence of Histamine H1 receptor (P35367 whole entry): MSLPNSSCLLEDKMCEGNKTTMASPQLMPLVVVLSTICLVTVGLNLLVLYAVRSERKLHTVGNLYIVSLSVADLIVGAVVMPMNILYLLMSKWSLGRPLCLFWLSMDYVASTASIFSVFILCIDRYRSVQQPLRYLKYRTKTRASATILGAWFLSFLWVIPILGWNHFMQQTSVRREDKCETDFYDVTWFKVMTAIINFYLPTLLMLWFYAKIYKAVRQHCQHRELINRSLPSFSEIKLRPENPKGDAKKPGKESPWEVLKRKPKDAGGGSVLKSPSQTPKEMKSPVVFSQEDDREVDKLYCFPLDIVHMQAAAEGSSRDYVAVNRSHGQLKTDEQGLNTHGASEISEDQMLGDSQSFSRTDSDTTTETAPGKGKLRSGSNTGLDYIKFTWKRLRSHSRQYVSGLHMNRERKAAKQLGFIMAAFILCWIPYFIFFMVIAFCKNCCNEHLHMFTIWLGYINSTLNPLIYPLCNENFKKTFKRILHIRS

SMILES | IC50
Cn1c(N2CCN(CCN3c4ccccc4Sc4ccc(C(=O)O)cc43)CC2)cc(=O)n(C)c1=O | 124 nM
Cn1c(N2CCCN(CCCN3c4ccccc4Sc4ccc(OCC(=O)O)cc43)CC2)cc(=O)n(C)c1=O | 88 nM

Second part, the compound after the results:

IC50 | SMILES
69 nM | Cn1c(N2CCCN(CCCN3c4ccccc4Sc4ccc(CCC(=O)O)cc43)CC2)cc(=O)n(C)c1=O
53 nM | CN(CCCN1CCC(CN2c3ccccc3Sc3ccc(C(=O)O)cc32)CC1)c1cc(=O)n(C)c(=O)n1C
46 nM | Cn1c(NCCCN2CCC(CN3c4ccccc4Sc4ccc(C(=O)O)cc43)CC2)cc(=O)n(C)c1=O
41 nM | Cn1c(C2=CCN(CCCN3c4ccccc4Sc4ccc(CC(=O)O)cc43)CC2)cc(=O)n(C)c1=O
37 nM | Cn1c(N2CCN(CCCN3c4ccccc4Sc4ccc(C(=O)O)cc43)CC2)cc(=O)n(C)c1=O
35 nM | Cn1c(N2CCN(CCCCN3c4ccccc4Sc4ccc(C(=O)O)cc43)CC2)cc(=O)n(C)c1=O
23 nM | Cn1c(N2CCCN(CCCN3c4ccccc4Sc4ccc(C(=O)O)cc43)CC2)cc(=O)n(C)c1=O

System: not listed separately
Experiment: Apparent permeability from apical to basolateral side of human Caco-2 cells after 120 mins
Conditions: not given

SMILES | Papp A→B at 2 h
CN1CCC(=C2c3ccccc3CC(=O)c3sccc32)CC1.O=C(O)/C=C/C(=O)O [KETOTIFEN FUMARATE] | 11.1 ×10⁻⁶ cm/s
Cn1c(N2CCN(CCN3c4ccccc4Sc4ccc(C(=O)O)cc43)CC2)cc(=O)n(C)c1=O | 4.9 ×10⁻⁶ cm/s
Cn1c(N2CCCN(CCCN3c4ccccc4Sc4ccc(OCC(=O)O)cc43)CC2)cc(=O)n(C)c1=O | 0.5 ×10⁻⁶ cm/s

Other lines, results leading:

Papp A→B at 2 h | SMILES
7.7 ×10⁻⁶ cm/s | Cn1c(N2CCCN(CCCN3c4ccccc4Sc4ccc(CCC(=O)O)cc43)CC2)cc(=O)n(C)c1=O
0.6 ×10⁻⁶ cm/s | CN(CCCN1CCC(CN2c3ccccc3Sc3ccc(C(=O)O)cc32)CC1)c1cc(=O)n(C)c(=O)n1C
0.4 ×10⁻⁶ cm/s | Cn1c(NCCCN2CCC(CN3c4ccccc4Sc4ccc(C(=O)O)cc43)CC2)cc(=O)n(C)c1=O
4.7 ×10⁻⁶ cm/s | Cn1c(C2=CCN(CCCN3c4ccccc4Sc4ccc(CC(=O)O)cc43)CC2)cc(=O)n(C)c1=O
9.9 ×10⁻⁶ cm/s | Cn1c(N2CCN(CCCN3c4ccccc4Sc4ccc(C(=O)O)cc43)CC2)cc(=O)n(C)c1=O
20.3 ×10⁻⁶ cm/s | Cn1c(N2CCN(CCCCN3c4ccccc4Sc4ccc(C(=O)O)cc43)CC2)cc(=O)n(C)c1=O
4.7 ×10⁻⁶ cm/s | Cn1c(N2CCCN(CCCN3c4ccccc4Sc4ccc(C(=O)O)cc43)CC2)cc(=O)n(C)c1=O

Species on record: Mus musculus
Experiment: animal or person
Type: functional
Conditions: ddY, route oral

SMILES | inhibition in vivo at 3 mg/kg
CN1CCC(=C2c3ccccc3CC(=O)c3sccc32)CC1.O=C(O)/C=C/C(=O)O [KETOTIFEN FUMARATE] | 98%
Cn1c(C2=CCN(CCCN3c4ccccc4Sc4ccc(CC(=O)O)cc43)CC2)cc(=O)n(C)c1=O | 82%
Cn1c(N2CCCN(CCCN3c4ccccc4Sc4ccc(CCC(=O)O)cc43)CC2)cc(=O)n(C)c1=O | 51%
Cn1c(N2CCCN(CCCN3c4ccccc4Sc4ccc(C(=O)O)cc43)CC2)cc(=O)n(C)c1=O | 14%

System: Mus musculus
Experiment: In vivo antihistaminic activity at histamine H1 receptor in ddY mouse assessed as inhibition of histamine-induced skin vascular permeability at 10 mg/kg, po administered 1 hr before histamine challenge measured after 30 mins by Evan's blue staining
Type: functional
Conditions: not given

SMILES | inhibition in vivo at 10 mg/kg
Cn1c(N2CCN(CCCCN3c4ccccc4Sc4ccc(C(=O)O)cc43)CC2)cc(=O)n(C)c1=O | 43%
Cn1c(N2CCN(CCCN3c4ccccc4Sc4ccc(C(=O)O)cc43)CC2)cc(=O)n(C)c1=O | 39%

System: not listed separately
Experiment: Protein binding in rat by equilibrium dialysis
Type: ADME, organism-based
Conditions: read-out: PB (converted)
Method in brief: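 Protein binding (%) determined by equilibrium dialysis.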

fraction unbound | SMILES
0.001 | Cn1c(N2CCN(CCCCN3c4ccccc4Sc4ccc(C(=O)O)cc43)CC2)cc(=O)n(C)c1=O
0.006 | Cn1c(N2CCN(CCCN3c4ccccc4Sc4ccc(C(=O)O)cc43)CC2)cc(=O)n(C)c1=O
0.047 | Cn1c(N2CCCN(CCCN3c4ccccc4Sc4ccc(OCC(=O)O)cc43)CC2)cc(=O)n(C)c1=O
0.012 | Cn1c(N2CCCN(CCCN3c4ccccc4Sc4ccc(CCC(=O)O)cc43)CC2)cc(=O)n(C)c1=O
0.012 | Cn1c(N2CCCN(CCCN3c4ccccc4Sc4ccc(C(=O)O)cc43)CC2)cc(=O)n(C)c1=O

System: not listed separately
Experiment: Oral bioavailability in rat
Type: ADME, organism-based
Conditions: in vivo

bioavailability | SMILES
16% | Cn1c(N2CCN(CCCCN3c4ccccc4Sc4ccc(C(=O)O)cc43)CC2)cc(=O)n(C)c1=O
30% | Cn1c(C2=CCN(CCCN3c4ccccc4Sc4ccc(CC(=O)O)cc43)CC2)cc(=O)n(C)c1=O
17% | Cn1c(N2CCN(CCCN3c4ccccc4Sc4ccc(C(=O)O)cc43)CC2)cc(=O)n(C)c1=O
7% | Cn1c(N2CCCN(CCCN3c4ccccc4Sc4ccc(CCC(=O)O)cc43)CC2)cc(=O)n(C)c1=O
7% | Cn1c(N2CCCN(CCCN3c4ccccc4Sc4ccc(C(=O)O)cc43)CC2)cc(=O)n(C)c1=O

System: Mus musculus
Experiment: Antiinflammatory activity in BALB/c mouse model assessed as inhibition of ovalbumin-induced ear swelling at 10 mg/kg, po administered 60 mins before ovalbumin challenge measured 1 hr after elicitation by immediate type reaction assay
Type: functional
Conditions: not given
Method in brief: (§1)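 Female BALB/c mice, 8 weeks old, sensitized by i.p. OVA with alum; two weeks later compound suspended in 0.5% MC given orally 60 min before OVA injection into the ear.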

SMILES | inhibition in vivo at 10 mg/kg
CN1CCC(=C2c3ccccc3CC(=O)c3sccc32)CC1.O=C(O)/C=C/C(=O)O [KETOTIFEN FUMARATE] | 119%
C[C@]12C=CC(=O)C=C1CC[C@@H]1[C@@H]2[C@@H](O)C[C@@]2(C)[C@H]1CC[C@]2(O)C(=O)CO [PREDNISOLONE] | 22%
Cn1c(C2=CCN(CCCN3c4ccccc4Sc4ccc(CC(=O)O)cc43)CC2)cc(=O)n(C)c1=O | 86%
CC(C)(C(=O)O)c1ccc(C(O)CCCN2CCC(C(O)(c3ccccc3)c3ccccc3)CC2)cc1 (stereo unspecified) [FEXOFENADINE] | 61%
Cn1c(N2CCN(CCCN3c4ccccc4Sc4ccc(C(=O)O)cc43)CC2)cc(=O)n(C)c1=O | 47%
Cn1c(N2CCCN(CCCN3c4ccccc4Sc4ccc(CCC(=O)O)cc43)CC2)cc(=O)n(C)c1=O | 79%
Cn1c(N2CCCN(CCCN3c4ccccc4Sc4ccc(C(=O)O)cc43)CC2)cc(=O)n(C)c1=O | 50%

System: Mus musculus
Experiment: Antiinflammatory activity in BALB/c mouse model assessed as inhibition of ovalbumin-induced ear swelling at 30 mg/kg, po administered 60 mins before ovalbumin challenge measured 1 hr after elicitation by immediate type reaction assay
Type: functional
Conditions: not given
Method in brief: as §1

SMILES | inhibition in vivo at 30 mg/kg
CN1CCC(=C2c3ccccc3CC(=O)c3sccc32)CC1.O=C(O)/C=C/C(=O)O [KETOTIFEN FUMARATE] | 106%

System: Mus musculus
Experiment: Antiinflammatory activity in BALB/c mouse model assessed as inhibition of ovalbumin-induced ear swelling at 10 mg/kg, po administered 60 mins before ovalbumin challenge measured 24 hrs after elicitation by late type reaction assay
Type: functional
Conditions: not given
Method in brief: as §1

SMILES | inhibition in vivo at 10 mg/kg
CN1CCC(=C2c3ccccc3CC(=O)c3sccc32)CC1.O=C(O)/C=C/C(=O)O [KETOTIFEN FUMARATE] | 3%
C[C@]12C=CC(=O)C=C1CC[C@@H]1[C@@H]2[C@@H](O)C[C@@]2(C)[C@H]1CC[C@]2(O)C(=O)CO [PREDNISOLONE] | 81%
Cn1c(C2=CCN(CCCN3c4ccccc4Sc4ccc(CC(=O)O)cc43)CC2)cc(=O)n(C)c1=O | 12%
CC(C)(C(=O)O)c1ccc(C(O)CCCN2CCC(C(O)(c3ccccc3)c3ccccc3)CC2)cc1 (stereo unspecified) [FEXOFENADINE] | 6%
Cn1c(N2CCN(CCCN3c4ccccc4Sc4ccc(C(=O)O)cc43)CC2)cc(=O)n(C)c1=O | 65%
Cn1c(N2CCCN(CCCN3c4ccccc4Sc4ccc(CCC(=O)O)cc43)CC2)cc(=O)n(C)c1=O | 49%
Cn1c(N2CCCN(CCCN3c4ccccc4Sc4ccc(C(=O)O)cc43)CC2)cc(=O)n(C)c1=O | 53%

System: Mus musculus
Experiment: Antiinflammatory activity in BALB/c mouse model assessed as inhibition of ovalbumin-induced ear swelling at 30 mg/kg, po administered 60 mins before ovalbumin challenge measured 24 hrs after elicitation by late type reaction assay
Type: functional
Conditions: not given
Method in brief: as §1

SMILES | inhibition in vivo at 30 mg/kg
CN1CCC(=C2c3ccccc3CC(=O)c3sccc32)CC1.O=C(O)/C=C/C(=O)O [KETOTIFEN FUMARATE] | -4%
